pEC50, pIC50: −log10 of the molar value. ≈ marks a conversion by molar mass, not a printed value.
What was measured:
[1] = Elimination half life in Sprague-Dawley rat at 2.5 mg/kg, iv and 10 mg/kg, po; assay type: ADME, organism-based; details: in vivo, read-out: beta t1/2 (converted)
Method in brief: (§1)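 Discrete PK in male Sprague-Dawley rats. Oral arm: 10 mg/kg PO in 20% β-CD at 1 mg/mL. Plasma sampled to 8 h, giving Cmax, Tmax and AUC0-8h. Absolute oral bioavailability derived against the IV arm.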

[2] = Volume of distribution at steady state in dog at 1 mg/kg, iv and 5 mg/kg, po; assay type: ADME, organism-based, Canis lupus familiaris; details: in vivo, read-out: Vdss
[3] = target: T1, Metabotropic glutamate receptor 5 (Homo sapiens, UniProt P41594); experiment: Positive allosteric modulation of human mGlu5 expressed in HEK293 cells assessed as calcium mobilization; assay type: functional, cell-based; details: read-out: EC50
Method in brief: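 Calcium mobilization read-out in HEK293 cells stably expressing human mGlu5; PAM EC50 and efficacy as % of maximal glutamate response. Mean±SEM of three or more independent determinations, each in triplicate.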
Target sequence in this assay (P41594 whole entry): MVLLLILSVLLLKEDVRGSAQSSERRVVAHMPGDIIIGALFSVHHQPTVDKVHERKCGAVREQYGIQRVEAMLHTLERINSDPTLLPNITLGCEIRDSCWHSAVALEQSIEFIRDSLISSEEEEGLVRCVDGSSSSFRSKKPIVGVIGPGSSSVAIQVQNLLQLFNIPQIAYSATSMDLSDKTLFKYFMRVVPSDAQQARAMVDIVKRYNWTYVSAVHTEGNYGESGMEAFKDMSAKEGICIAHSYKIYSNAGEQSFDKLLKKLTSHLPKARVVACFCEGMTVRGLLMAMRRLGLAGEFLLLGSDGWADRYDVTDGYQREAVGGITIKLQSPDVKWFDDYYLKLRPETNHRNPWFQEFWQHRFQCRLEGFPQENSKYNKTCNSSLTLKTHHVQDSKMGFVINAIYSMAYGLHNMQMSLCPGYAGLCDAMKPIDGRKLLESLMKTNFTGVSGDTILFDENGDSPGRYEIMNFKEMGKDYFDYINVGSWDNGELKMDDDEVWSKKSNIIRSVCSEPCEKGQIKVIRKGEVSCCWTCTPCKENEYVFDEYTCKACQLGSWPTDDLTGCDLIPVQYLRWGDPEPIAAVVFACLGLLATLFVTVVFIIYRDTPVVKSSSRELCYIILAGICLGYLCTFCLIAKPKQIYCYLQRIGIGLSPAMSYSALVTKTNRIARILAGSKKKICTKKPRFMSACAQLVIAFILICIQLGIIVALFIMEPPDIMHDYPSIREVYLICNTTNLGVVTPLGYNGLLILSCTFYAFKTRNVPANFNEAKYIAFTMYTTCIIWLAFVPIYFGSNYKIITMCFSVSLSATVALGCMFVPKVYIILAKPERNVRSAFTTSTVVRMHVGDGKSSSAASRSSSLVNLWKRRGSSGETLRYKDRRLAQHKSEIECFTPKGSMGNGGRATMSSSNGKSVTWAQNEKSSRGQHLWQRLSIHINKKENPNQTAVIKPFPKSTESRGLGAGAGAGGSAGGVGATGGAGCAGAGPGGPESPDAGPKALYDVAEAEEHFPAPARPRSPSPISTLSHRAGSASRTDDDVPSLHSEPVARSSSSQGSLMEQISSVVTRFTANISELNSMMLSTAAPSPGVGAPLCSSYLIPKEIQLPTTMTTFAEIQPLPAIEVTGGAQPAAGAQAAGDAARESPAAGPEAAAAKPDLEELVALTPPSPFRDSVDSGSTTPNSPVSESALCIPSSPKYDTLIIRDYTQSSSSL

[4] = Stability in simulated gastric fluid for 1 hr; assay type: physicochemical; details: simulated gi fluid
Method in brief: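 Incubation in simulated gastric fluid at 37 °C for 1 h; decomposition of the external amide assessed.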

[5] = Oral bioavailability in dog at 5 mg/kg; assay type: ADME, organism-based, Canis lupus familiaris; details: in vivo
[6] = test system: Rattus norvegicus; experiment: Inhibition of amphetamine-induced hyperlocomotion in oral-dosed Sprague-Dawley rat assessed as reversal of amphtamine-induced effect drug administered 20 mins prior to 1 mg/kg amphetamine challenge; assay type: functional; details: read-out: MED
Method in brief: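 Male Sprague-Dawley rats received a single oral screening dose of 10 mg/kg; full dose-response studies were also run (n = 8/group). Readout is % reversal of amphetamine-induced locomotion relative to vehicle control. Terminal brain and plasma levels were sampled at T90.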

[7] = target: Metabotropic glutamate receptor 6 (Homo sapiens, UniProt O15303); experiment: Positive allosteric modulation of mGlu6 receptor (unknown origin) relative to control
[8] = target: T2, Cytochrome P450 1A2 (Homo sapiens, UniProt P05177); experiment: Inhibition of CYP1A2 (unknown origin); assay type: ADME
T2 sequence (P05177 whole entry): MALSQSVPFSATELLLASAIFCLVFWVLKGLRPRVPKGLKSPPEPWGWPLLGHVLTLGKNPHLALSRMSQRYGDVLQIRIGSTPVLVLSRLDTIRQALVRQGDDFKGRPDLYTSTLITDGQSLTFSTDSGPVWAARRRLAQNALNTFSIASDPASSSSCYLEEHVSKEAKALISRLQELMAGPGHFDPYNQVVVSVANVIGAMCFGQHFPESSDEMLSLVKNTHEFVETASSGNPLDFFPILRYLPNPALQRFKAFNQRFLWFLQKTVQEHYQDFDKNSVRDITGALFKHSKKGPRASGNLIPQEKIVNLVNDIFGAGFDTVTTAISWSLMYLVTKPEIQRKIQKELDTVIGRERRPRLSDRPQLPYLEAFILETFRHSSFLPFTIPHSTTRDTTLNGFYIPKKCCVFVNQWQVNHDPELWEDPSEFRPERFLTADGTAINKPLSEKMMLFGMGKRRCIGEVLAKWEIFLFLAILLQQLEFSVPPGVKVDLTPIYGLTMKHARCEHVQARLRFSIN

[9] = test system: Rattus norvegicus; experiment: Toxicity in Sprague-Dawley rat assessed as alteration in behavior across 30 distinct autonomic and somatomotor endpoints at 30 mg/kg, po; assay type: organism-based; details: in vivo
Method in brief: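 Modified Irwin screen in rats given a single 30 mg/kg oral dose; 30 autonomic and somatomotor endpoints scored for behavioral change; brain concentration sampled 1.0 h post-dose.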

[10] = test system: Plasma; experiment: Fraction unbound in rat plasma; assay type: ADME, cell-free
Method in brief: (§2)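 Plasma protein binding measured in human and rat plasma; readout is fraction unbound.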

[11] = test system: Brain; experiment: Drug concentration in Sprague-Dawley rat brain at 56.6 mg/kg, po; assay type: ADME, organism-based; details: in vivo, read-out: Drug uptake
[12] = target: Metabotropic glutamate receptor 5 (Rattus norvegicus) (UniProt P31424); experiment: Positive allosteric modulation of mGlu5 in rat astrocytes relative to glutamate; assay type: cell-based
Metabotropic glutamate receptor 5 (Rattus norvegicus), sequence (P31424 21-1203 limits assumed): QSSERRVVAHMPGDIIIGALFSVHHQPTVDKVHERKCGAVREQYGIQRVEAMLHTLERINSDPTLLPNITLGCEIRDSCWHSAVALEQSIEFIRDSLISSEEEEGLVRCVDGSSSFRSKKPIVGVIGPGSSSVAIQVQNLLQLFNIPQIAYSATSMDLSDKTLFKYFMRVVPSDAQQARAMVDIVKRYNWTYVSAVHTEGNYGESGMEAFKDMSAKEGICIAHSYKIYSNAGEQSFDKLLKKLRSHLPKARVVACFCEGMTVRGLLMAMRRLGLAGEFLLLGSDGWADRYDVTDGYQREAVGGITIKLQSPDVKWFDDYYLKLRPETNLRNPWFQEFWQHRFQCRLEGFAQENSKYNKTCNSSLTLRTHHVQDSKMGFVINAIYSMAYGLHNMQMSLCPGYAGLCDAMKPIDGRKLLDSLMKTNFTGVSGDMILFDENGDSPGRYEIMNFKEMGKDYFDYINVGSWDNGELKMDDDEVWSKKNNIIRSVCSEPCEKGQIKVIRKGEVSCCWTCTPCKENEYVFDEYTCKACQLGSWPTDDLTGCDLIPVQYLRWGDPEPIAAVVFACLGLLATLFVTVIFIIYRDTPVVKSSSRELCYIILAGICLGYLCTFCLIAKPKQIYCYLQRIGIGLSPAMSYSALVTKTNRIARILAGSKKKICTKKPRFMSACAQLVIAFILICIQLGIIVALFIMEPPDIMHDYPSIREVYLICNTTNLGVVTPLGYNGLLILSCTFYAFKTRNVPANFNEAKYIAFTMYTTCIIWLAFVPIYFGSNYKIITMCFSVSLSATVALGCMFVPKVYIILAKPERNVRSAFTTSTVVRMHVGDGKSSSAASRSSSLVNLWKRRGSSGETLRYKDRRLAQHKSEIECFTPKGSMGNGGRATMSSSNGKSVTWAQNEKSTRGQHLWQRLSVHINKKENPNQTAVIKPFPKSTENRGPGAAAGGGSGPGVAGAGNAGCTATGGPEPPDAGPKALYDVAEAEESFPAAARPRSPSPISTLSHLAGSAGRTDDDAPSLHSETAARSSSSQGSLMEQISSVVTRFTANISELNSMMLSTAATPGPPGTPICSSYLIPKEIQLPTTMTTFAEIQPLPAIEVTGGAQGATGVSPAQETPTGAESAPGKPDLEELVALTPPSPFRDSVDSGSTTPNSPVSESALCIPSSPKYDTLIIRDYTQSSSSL

[13] = target: Cytochrome P450 3A4 (Homo sapiens, UniProt P08684); experiment: Inhibition of CYP3A4 (unknown origin); assay type: ADME
[14] = target: Metabotropic glutamate receptor 4 (Homo sapiens, UniProt Q14833); experiment: Positive allosteric modulation of mGlu4 receptor (unknown origin) relative to control
[15] = target: Metabotropic glutamate receptor 8 (Homo sapiens, UniProt O00222); experiment: Positive allosteric modulation of mGlu8 receptor (unknown origin) relative to control
Metabotropic glutamate receptor 8, sequence (O00222 whole entry): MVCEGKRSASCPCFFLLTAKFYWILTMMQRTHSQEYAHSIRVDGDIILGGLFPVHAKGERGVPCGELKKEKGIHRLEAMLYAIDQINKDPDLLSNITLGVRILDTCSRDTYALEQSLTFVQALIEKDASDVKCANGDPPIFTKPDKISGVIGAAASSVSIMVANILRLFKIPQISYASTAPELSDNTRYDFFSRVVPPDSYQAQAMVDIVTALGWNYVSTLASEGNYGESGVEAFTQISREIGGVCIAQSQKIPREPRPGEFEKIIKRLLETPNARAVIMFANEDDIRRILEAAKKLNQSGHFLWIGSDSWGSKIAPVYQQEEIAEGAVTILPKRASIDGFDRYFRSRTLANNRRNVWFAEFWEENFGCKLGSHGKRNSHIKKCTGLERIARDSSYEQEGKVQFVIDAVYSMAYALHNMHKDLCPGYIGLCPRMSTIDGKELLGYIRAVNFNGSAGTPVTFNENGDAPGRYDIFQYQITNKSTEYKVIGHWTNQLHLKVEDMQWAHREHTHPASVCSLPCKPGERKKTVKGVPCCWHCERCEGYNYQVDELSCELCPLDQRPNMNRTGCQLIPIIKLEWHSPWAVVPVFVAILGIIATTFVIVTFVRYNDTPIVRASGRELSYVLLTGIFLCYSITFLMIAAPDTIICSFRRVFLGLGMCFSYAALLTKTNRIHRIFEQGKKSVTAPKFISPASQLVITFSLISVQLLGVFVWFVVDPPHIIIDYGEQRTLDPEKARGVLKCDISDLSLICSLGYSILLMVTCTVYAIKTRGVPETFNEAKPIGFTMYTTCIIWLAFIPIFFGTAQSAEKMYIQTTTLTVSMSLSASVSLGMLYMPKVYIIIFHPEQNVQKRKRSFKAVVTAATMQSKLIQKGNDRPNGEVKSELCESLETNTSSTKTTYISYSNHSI

[16] = target: Cytochrome P450 2C9 (Homo sapiens, UniProt P11712); experiment: Inhibition of CYP2C9 (unknown origin); assay type: ADME
Cytochrome P450 2C9, sequence (P11712 whole entry): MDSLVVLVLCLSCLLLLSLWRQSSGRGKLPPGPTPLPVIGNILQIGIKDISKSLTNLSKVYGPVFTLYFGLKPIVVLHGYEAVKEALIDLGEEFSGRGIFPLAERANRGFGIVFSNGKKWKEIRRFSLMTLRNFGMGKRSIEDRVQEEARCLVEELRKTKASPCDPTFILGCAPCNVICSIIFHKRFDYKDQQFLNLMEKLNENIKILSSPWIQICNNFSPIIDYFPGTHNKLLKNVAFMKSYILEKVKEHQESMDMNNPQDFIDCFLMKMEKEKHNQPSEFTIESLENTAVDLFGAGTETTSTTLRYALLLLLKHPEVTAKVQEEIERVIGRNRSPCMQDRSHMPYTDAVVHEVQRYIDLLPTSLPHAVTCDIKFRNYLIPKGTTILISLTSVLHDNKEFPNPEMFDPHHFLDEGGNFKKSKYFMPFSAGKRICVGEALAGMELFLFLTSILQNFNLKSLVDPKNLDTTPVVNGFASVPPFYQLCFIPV

[17] = test system: Rattus norvegicus; experiment: Toxicity in Sprague-Dawley rat assessed as decreased motor coordination at 56.6 mg/kg, po; assay type: organism-based; details: in vivo
Method in brief: (§3)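 Rats dosed orally at 56.6 mg/kg and observed over 6.0 h. Behavior scored on a modified Racine scale, including motor activity and coordination. Brain concentration measured.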

[18] = AUC (0 to 8 hrs) in Sprague-Dawley rat plasma at 2.5 mg/kg, iv and 10 mg/kg, po; assay type: ADME, organism-based; method in brief: as §1
[19] = Drug concentration in Sprague-Dawley rat brain at 30 mg/kg, po after 1 hr; assay type: ADME, organism-based; details: read-out: Drug uptake
Method in brief: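 Rat modified Irwin study: single 30 mg/kg PO dose, with behaviour scored across 30 autonomic and somatomotor endpoints. Brain concentration measured 1.0 h post-dose. Unbound brain level estimated.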

[20] = Solubility in simulated gastric fluid; assay type: ADME; details: simulated gi fluid
Method in brief: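 Solubility measured in simulated gastric fluid at 37 °C over 1 h; compound stability was assessed in parallel.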

[21] = test system: Rattus norvegicus; experiment: Cmax in Sprague-Dawley rat at 2.5 mg/kg, iv and 10 mg/kg, po; assay type: ADME, organism-based; details: in vivo; method in brief: as §1
[22] = test system: Brain; experiment: Fraction unbound in rat brain; assay type: ADME, tissue-based
Method in brief: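 Rat brain unbound fraction obtained from a brain homogenate binding assay.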

[23] = test system: Rattus norvegicus; experiment: Toxicity in Sprague-Dawley rat assessed as decreased motor activity at 56.6 mg/kg, po; assay type: organism-based; details: in vivo; method in brief: as §3
[24] = test system: Rattus norvegicus; experiment: Oral bioavailability in Sprague-Dawley rat at 10 mg/kg; assay type: ADME, organism-based; details: in vivo
Method in brief: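 Male Sprague-Dawley rats were dosed orally at 10 mg/kg in 20% β-CD (1 mg/mL) and sampled over 8 h. Cmax, Tmax and AUC0-8h were determined, and absolute %F was calculated against a discrete IV study.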

[25] = target: T1, Metabotropic glutamate receptor 5; experiment: Positive allosteric modulation of human mGlu5 expressed in HEK293 cells assessed as calcium mobilization relative to glutamate; assay type: functional, cell-based
Method in brief: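 Calcium mobilization in HEK293 cells expressing human mGlu5, reported as EC50 and % Glu Max. Mean±SEM of three or more independent determinations, each run in triplicate.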

[26] = Plasma clearance in dog at 1 mg/kg, iv and 5 mg/kg, po; assay type: ADME, organism-based, Canis lupus familiaris
[27] = target: Metabotropic glutamate receptor 1 (Homo sapiens, UniProt Q13255); experiment: Positive allosteric modulation of mGlu1 receptor (unknown origin) relative to control
[28] = Stability in beta cyclodextrin at pH 6 upto 5 days; assay type: physicochemical; details: buffer, pH 6, 120 h
Method in brief: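 Stability of the compound formulated at 4 mg/mL in 20% β-cyclodextrin vehicle, pH 6, monitored for up to five days; percent decomposition of the amide determined.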

[29] = test system: Plasma; experiment: Stability in rat plasma after 4 hrs; assay type: ADME, cell-free
Method in brief: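 Compound incubated in rat plasma at 37 °C for 4 h; stability assessed.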

[30] = target: Metabotropic glutamate receptor 5 (Rattus norvegicus) (UniProt P31424); experiment: Positive allosteric modulation of rat mGlu5 assessed as calcium mobilization by cell-based assay relative to glutamate; assay type: functional
[31] = AUC in dog plasma at 1 mg/kg, iv and 5 mg/kg, po; assay type: ADME, organism-based, Canis lupus familiaris
[32] = Cmax in dog at 1 mg/kg, iv and 5 mg/kg, po; assay type: ADME, organism-based, Canis lupus familiaris; details: in vivo
[33] = target: Metabotropic glutamate receptor 5 (Rattus norvegicus, UniProt P31424); experiment: Positive allosteric modulation of rat mGlu5 assessed as calcium mobilization by cell-based assay; assay type: functional
[34] = Plasma clearance in Sprague-Dawley rat at 0.2 mg/kg, iv; assay type: ADME, organism-based
[35] = Elimination half life in dog at 1 mg/kg, iv and 5 mg/kg, po; assay type: ADME, organism-based, Canis lupus familiaris; details: in vivo
[36] = Plasma clearance in Sprague-Dawley rat at 2.5 mg/kg, iv and 10 mg/kg, po; assay type: ADME, organism-based
[37] = target: Metabotropic glutamate receptor 3 (Homo sapiens, UniProt Q14832); experiment: Positive allosteric modulation of mGlu3 receptor (unknown origin) relative to control
[38] = test system: Plasma; experiment: Fraction unbound in human plasma; assay type: ADME, cell-free; method in brief: as §2
[39] = target: Metabotropic glutamate receptor 2 (Homo sapiens, UniProt Q14416); experiment: Positive allosteric modulation of mGlu2 receptor (unknown origin) relative to control
[40] = Volume of distribution at steady state in Sprague-Dawley rat at 2.5 mg/kg, iv and 10 mg/kg, po; assay type: ADME, organism-based; details: in vivo, read-out: Vdss
[41] = target: Cytochrome P450 2D6 (Homo sapiens, UniProt P10635); experiment: Inhibition of CYP2D6 (unknown origin); assay type: ADME
[42] = target: Metabotropic glutamate receptor 7 (Homo sapiens, UniProt Q14831); experiment: Positive allosteric modulation of mGlu7 receptor (unknown origin) relative to control
Metabotropic glutamate receptor 7, sequence (Q14831 whole entry): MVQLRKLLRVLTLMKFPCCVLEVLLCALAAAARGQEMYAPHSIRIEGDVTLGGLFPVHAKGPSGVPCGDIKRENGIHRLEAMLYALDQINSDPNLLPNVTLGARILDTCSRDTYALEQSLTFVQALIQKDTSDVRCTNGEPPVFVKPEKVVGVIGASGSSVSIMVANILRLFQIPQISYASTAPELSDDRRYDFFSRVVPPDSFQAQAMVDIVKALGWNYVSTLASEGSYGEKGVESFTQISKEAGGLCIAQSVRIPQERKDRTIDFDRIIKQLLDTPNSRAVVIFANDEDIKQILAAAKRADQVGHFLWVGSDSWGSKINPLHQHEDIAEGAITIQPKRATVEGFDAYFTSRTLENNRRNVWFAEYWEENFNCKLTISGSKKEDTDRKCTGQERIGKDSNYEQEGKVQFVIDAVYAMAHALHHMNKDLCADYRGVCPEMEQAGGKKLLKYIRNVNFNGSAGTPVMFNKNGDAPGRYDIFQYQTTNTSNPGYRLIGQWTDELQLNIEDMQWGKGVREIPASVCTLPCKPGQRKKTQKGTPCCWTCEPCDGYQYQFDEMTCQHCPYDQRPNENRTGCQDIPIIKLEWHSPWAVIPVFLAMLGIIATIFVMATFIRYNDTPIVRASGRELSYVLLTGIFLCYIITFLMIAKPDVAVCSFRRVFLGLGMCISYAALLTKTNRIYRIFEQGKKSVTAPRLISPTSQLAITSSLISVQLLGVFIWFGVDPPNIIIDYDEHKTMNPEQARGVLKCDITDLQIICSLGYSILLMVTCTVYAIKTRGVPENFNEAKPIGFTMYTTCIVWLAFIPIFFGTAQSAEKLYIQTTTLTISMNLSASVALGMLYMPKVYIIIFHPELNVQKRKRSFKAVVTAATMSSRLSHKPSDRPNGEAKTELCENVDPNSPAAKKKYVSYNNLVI

CC(=O)N1CCCn2nc(COc3ccccc3)cc21
half-life [1]: 6.5 h | Vd [2]: 1.1 L/kg | pEC50 [3]: 6.44 | Stability [4]: Stable | bioavailability [5]: < 5% | minimal effective dose [6]: 3 mg/kg | pEC50 [7]: < 5.00 | pIC50 [8]: < 4.52 | Activity [9]: Non-toxic | Fu [10]: 0.37 | concentration [11]: 113 µM | %max [12]: 57% | pIC50 [13]: < 4.52 | pEC50 [14]: < 5.00 | pEC50 [15]: < 5.00 | pIC50 [16]: < 4.52 | Activity [17]: Toxic | AUC(0-t) [18]: 3.3 µM·h | concentration at 1 h [19]: 71 µM | solubility [20]: 315 µg/mL (≈ 1160 µM) | Cmax [21]: 2.5 µM | Fu [22]: 0.51 | Activity [23]: Toxic | F [24]: 29% | %max [25]: 65% | clearance [26]: 37 mL/min/kg | pEC50 [27]: < 5.00 | Stability [28]: Stable | Stability [29]: Stable | %max [30]: 65% | AUC [31]: 0.1 µM·h | Cmax [32]: < 0.1 µM | pEC50 [33]: 7.22 | clearance [34]: 118 mL/min/kg | half-life [35]: < 0.5 h | clearance [36]: 54 mL/min/kg | pEC50 [37]: < 5.00 | Fu [38]: 0.26 | pEC50 [39]: < 5.00 | Vd [40]: 3.9 L/kg | pIC50 [41]: < 4.52 | pEC50 [42]: < 5.00

Reference: ChEMBL document CHEMBL3632544, “Acyl dihydropyrazolo[1,5-a]pyrimidinones as metabotropic glutamate receptor 5 positive allosteric modulators” (Bioorg Med Chem Lett, 2015)
